Test results: BindingDB's records for doi:10.1021/jm0101702 (Abbott Laboratories, 2001)

Key:
[1] = Inhibition of VCAM-1 in human endothelial cells
[2] = target: T1, Vascular cell adhesion protein 1 (Homo sapiens, UniProt P19320); assay: In vitro inhibitory potency compared to TNF-alpha induced VCAM-1 in human endothelial cells (ELISA assay)
T1 sequence (P19320 whole entry): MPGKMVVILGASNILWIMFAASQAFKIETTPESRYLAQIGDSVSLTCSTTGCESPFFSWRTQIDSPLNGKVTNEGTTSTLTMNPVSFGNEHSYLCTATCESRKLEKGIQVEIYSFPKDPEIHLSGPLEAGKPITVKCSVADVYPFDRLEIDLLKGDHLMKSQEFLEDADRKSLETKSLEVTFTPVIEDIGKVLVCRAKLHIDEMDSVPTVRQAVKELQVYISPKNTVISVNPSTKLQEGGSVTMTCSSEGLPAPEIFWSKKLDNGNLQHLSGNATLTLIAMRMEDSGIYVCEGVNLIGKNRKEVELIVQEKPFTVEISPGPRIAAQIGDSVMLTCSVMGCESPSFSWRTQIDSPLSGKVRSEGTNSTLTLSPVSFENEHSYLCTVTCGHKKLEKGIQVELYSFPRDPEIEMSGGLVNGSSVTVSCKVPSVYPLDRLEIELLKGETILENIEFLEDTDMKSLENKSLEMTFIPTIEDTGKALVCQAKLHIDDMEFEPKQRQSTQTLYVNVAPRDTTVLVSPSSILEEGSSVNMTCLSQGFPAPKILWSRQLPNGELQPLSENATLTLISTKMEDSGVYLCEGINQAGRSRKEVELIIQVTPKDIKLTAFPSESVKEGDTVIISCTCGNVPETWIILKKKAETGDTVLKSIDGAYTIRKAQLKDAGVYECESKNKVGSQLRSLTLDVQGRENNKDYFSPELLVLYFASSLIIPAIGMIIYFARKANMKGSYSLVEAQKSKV
In short: (§1)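 Whole-cell ELISA on primary HUVECs plated at 5 × 10^4 cells/mL in EBM/2% FBS with growth supplements. Compound preincubated 24 h at 37 °C, then inducer added (TNFα at 5 ng/mL final, or IL-1β or PMA in its place) for 6 h at 37 °C. Mouse monoclonal anti-E-selectin, anti-ICAM-1 or anti-VCAM-1 was applied overnight at 4 °C, then HRP anti-mouse IgG. Detection with OPD, A490. Triplicate assays.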

[3] = target: T1, Vascular cell adhesion protein 1; assay: In vitro inhibitory potency compared to IL1-beta induced VCAM-1 in human endothelial cells (ELISA assay)
In short: as §1

[4] = target: T1, Vascular cell adhesion protein 1; assay: In vitro inhibitory potency compared to PMA induced VCAM-1 in human endothelial cells (ELISA assay)
In short: as §1

Q: With `NC(=O)c1cc2c(Oc3ccc(/C=C/C(=O)NCCN(CCO)CCO)cc3)cncc2s1` [4-[4-(2-{2-[Bis-(2-hydroxy-ethyl)-amino]-ethylcarbamoyl}-vinyl)-phenoxy]-thieno[2,3-c]pyridine-2-carboxylic acid amide] as the molecule, how does the IC50 [1] read?
A: Its IC50 is greater than 1000 nM.

Q: With `NC(=O)c1cc2c(Oc3cccc(C(F)(F)F)c3)cncc2s1` [4-(3-Trifluoromethyl-phenoxy)-thieno[2,3-c]pyridine-2-carboxylic acid amide] as the molecule, how does the IC50 [1] read?
A: The IC50 was greater than 1000 nM.

Q: Which IC50 [1] does the source give for `CNC(=O)c1cc2c(Oc3ccc(/C=C/C(=O)NCCN(CCO)CCO)cc3)cncc2s1` [4-[4-(2-{2-[Bis-(2-hydroxy-ethyl)-amino]-ethylcarbamoyl}-vinyl)-phenoxy]-thieno[2,3-c]pyridine-2-carboxylic acid methylamide] here?
A: The IC50 was greater than 1000 nM.

Q: Which IC50 [1] does the source give for `CNC(=O)c1cc2c(Oc3ccc(/C=C/C(=O)NCC(O)CO)cc3)cncc2s1` (stereo unspecified) [4-{4-[2-(2,3-Dihydroxy-propylcarbamoyl)-vinyl]-phenoxy}-thieno[2,3-c]pyridine-2-carboxylic acid methylamide] here?
A: The IC50 was greater than 1000 nM.

Q: For `NC(=O)c1cc2c(Oc3ccc(Cl)cc3Br)cncc2s1` [4-(2-Bromo-4-chloro-phenoxy)-thieno[2,3-c]pyridine-2-carboxylic acid amide], which IC50 [1] is on record?
A: The IC50 was 330 nM.

Q: Which IC50 [1] does the source give for `CCOCCOCCOCC(F)(F)c1ccc(Oc2cncc3sc(C(=O)NC)cc23)cc1` [4-(4-{2-[2-(2-Ethoxy-ethoxy)-ethoxy]-1,1-difluoro-ethyl}-phenoxy)-thieno[2,3-c]pyridine-2-carboxylic acid methylamide] here?
A: The IC50 was 170 nM.

Q: Which IC50 [1] does the source give for `Cc1ccc(Oc2cncc3sc(C(N)=O)cc23)cc1` [4-p-Tolyloxy-thieno[2,3-c]pyridine-2-carboxylic acid amide] here?
A: Its IC50 is 11000 nM.

Q: For `NC(=O)c1cc2c(Oc3ccc(C(=O)N4CCOCC4)cc3)cncc2s1` [4-[4-(Morpholine-4-carbonyl)-phenoxy]-thieno[2,3-c]pyridine-2-carboxylic acid amide], which IC50 [1] is on record?
A: The IC50 was greater than 1000 nM.

Q: With `NC(=O)c1cc2c(Oc3ccc(N)cc3)cncc2s1` [4-(4-Amino-phenoxy)-thieno[2,3-c]pyridine-2-carboxylic acid amide] as the molecule, how does the IC50 [1] read?
A: Its IC50 is 64 nM.

Q: For `CNC(=O)c1cc2c(Oc3ccc(-c4noc(C(F)(F)F)n4)cc3)cncc2s1` [4-[4-(5-Trifluoromethyl-[1,2,4]oxadiazol-3-yl)-phenoxy]-thieno[2,3-c]pyridine-2-carboxylic acid methylamide], which IC50 [1] is on record?
A: The IC50 was greater than 1000 nM.

Q: For `NC(=O)c1cc2c(Oc3ccc(Cl)c(F)c3)cncc2s1` [4-(4-Chloro-3-fluoro-phenoxy)-thieno[2,3-c]pyridine-2-carboxylic acid amide], which IC50 [1] is on record?
A: The IC50 was greater than 1000 nM.

Q: For `NC(=O)c1cc2c(Oc3ccc(C(O)CO)cc3)cncc2s1` (stereo unspecified) [4-[4-(1,2-Dihydroxy-ethyl)-phenoxy]-thieno[2,3-c]pyridine-2-carboxylic acid amide], which IC50 [1] is on record?
A: Its IC50 is 930 nM.

Q: With `CNC(=O)c1cc2c(Oc3ccc(-c4ccccc4)cc3)cncc2s1` [4-(Biphenyl-4-yloxy)-thieno[2,3-c]pyridine-2-carboxylic acid methylamide] as the molecule, how does the IC50 [1] read?
A: The IC50 was 79 nM.

Q: For `CC(C)c1ccc(Oc2cncc3sc(C(N)=O)cc23)cc1` [4-(4-Isopropyl-phenoxy)-thieno[2,3-c]pyridine-2-carboxylic acid amide], which IC50 [1] is on record?
A: The IC50 was greater than 100 nM.

Q: Which IC50 [2] does the source give for `CNC(=O)c1cc2c(Oc3ccc(COCCOCCOC)cc3)cncc2s1` [4-{4-[2-(2-Methoxy-ethoxy)-ethoxymethyl]-phenoxy}-thieno[2,3-c]pyridine-2-carboxylic acid methylamide] here?
A: Its IC50 is 30 nM.

Q: What about the IC50 [3] of the same molecule?
A: The IC50 was 20 nM.

Q: What about the IC50 [4] of the same molecule?
A: The IC50 was 20 nM.

Q: And the IC50 [1]?
A: Its IC50 is 120 nM.

Q: With `CNC(=O)c1cc2c(Oc3ccc(C(=O)NCCN4CCOCC4)cc3)cncc2s1` [4-[4-(2-Morpholin-4-yl-ethylcarbamoyl)-phenoxy]-thieno[2,3-c]pyridine-2-carboxylic acid methylamide] as the molecule, how does the IC50 [1] read?
A: The IC50 was greater than 1000 nM.

Q: For `CNC(=O)c1cc2c(Oc3ccc(COC)cc3)cncc2s1` [4-(4-Methoxymethyl-phenoxy)-thieno[2,3-c]pyridine-2-carboxylic acid methylamide], which IC50 [1] is on record?
A: The IC50 was greater than 24 nM.

Q: For `CNC(=O)c1cc2c(Oc3ccc(/C=C/C(=O)NCCN4CCOCC4)cc3)cncc2s1` [4-{4-[2-(2-Morpholin-4-yl-ethylcarbamoyl)-vinyl]-phenoxy}-thieno[2,3-c]pyridine-2-carboxylic acid methylamide], which IC50 [1] is on record?
A: The IC50 was greater than 1000 nM.

Q: Which IC50 [1] does the source give for `CNC(=O)c1cc2c(Oc3ccc(-c4nnn[nH]4)cc3)cncc2s1` [4-[4-(1H-Tetrazol-5-yl)-phenoxy]-thieno[2,3-c]pyridine-2-carboxylic acid methylamide] here?
A: Its IC50 is greater than 1000 nM.

Q: Which IC50 [1] does the source give for `COCc1ccc(Oc2cncc3sc(C(N)=O)cc23)cc1` [4-(4-Methoxymethyl-phenoxy)-thieno[2,3-c]pyridine-2-carboxylic acid amide] here?
A: The IC50 was 23 nM.

Q: With `CNC(=O)c1cc2c(Oc3ccc(-c4cncn4C)cc3)cncc2s1` [4-[4-(3-Methyl-3H-imidazol-4-yl)-phenoxy]-thieno[2,3-c]pyridine-2-carboxylic acid methylamide] as the molecule, how does the IC50 [1] read?
A: Its IC50 is greater than 180 nM.

Q: For `CNC(=O)c1cc2c(Oc3ccc(-n4ccnc4)cc3)cncc2s1` [4-(4-Imidazol-1-yl-phenoxy)-thieno[2,3-c]pyridine-2-carboxylic acid methylamide], which IC50 [1] is on record?
A: The IC50 was 19 nM.

Q: Which IC50 [1] does the source give for `CNC(=O)c1cc2c(Oc3ccc(-n4cncn4)cc3)cncc2s1` [4-(4-[1,2,4]Triazol-1-yl-phenoxy)-thieno[2,3-c]pyridine-2-carboxylic acid methylamide] here?
A: Its IC50 is 240 nM.

Q: With `CNC(=O)c1cc2c(Oc3ccc(C=CC(=O)NCCc4cnc[nH]4)cc3)cncc2s1` [4-(4-{2-[2-(1H-Imidazol-4-yl)-ethylcarbamoyl]-vinyl}-phenoxy)-thieno[2,3-c]pyridine-2-carboxylic acid methylamide] as the molecule, how does the IC50 [1] read?
A: The IC50 was greater than 1000 nM.

Q: Which IC50 [1] does the source give for `NC(=O)c1cc2c(Oc3ccc(/C=C/C(=O)NCCN4CCOCC4)cc3)cncc2s1` [4-{4-[2-(2-Morpholin-4-yl-ethylcarbamoyl)-vinyl]-phenoxy}-thieno[2,3-c]pyridine-2-carboxylic acid amide] here?
A: The IC50 was greater than 1000 nM.

Q: For `NC(=O)c1cc2c(Oc3ccc(C(=O)NCCN4CCOCC4)cc3)cncc2s1` [4-[4-(2-Morpholin-4-yl-ethylcarbamoyl)-phenoxy]-thieno[2,3-c]pyridine-2-carboxylic acid amide], which IC50 [1] is on record?
A: Its IC50 is greater than 1000 nM.

Q: Which IC50 [1] does the source give for `CNC(=O)c1cc2c(Oc3ccc(C(=N)NO)cc3)cncc2s1` [4-[4-(N-Hydroxycarbamimidoyl)-phenoxy]-thieno[2,3-c]pyridine-2-carboxylic acid methylamide] here?
A: Its IC50 is greater than 1000 nM.

Q: Which IC50 [1] does the source give for `CNC(=O)c1cc2c(Oc3ccc(COCCOC)cc3)cncc2s1` [4-[4-(2-Methoxy-ethoxymethyl)-phenoxy]-thieno[2,3-c]pyridine-2-carboxylic acid methylamide] here?
A: The IC50 was greater than 1000 nM.

Q: Which IC50 [1] does the source give for `NC(=O)c1cc2c(Oc3ccc(C(=O)N(C(=O)NC4CCCCC4)C4CCCCC4)cc3)cncc2s1` [4-[4-(1,3-Dicyclohexyl-ureidocarbonyl)-phenoxy]-thieno[2,3-c]pyridine-2-carboxylic acid amide] here?
A: The IC50 was greater than 1000 nM.

Q: For `NC(=O)c1cc2c(Oc3ccc(COC4CCCCO4)cc3)cncc2s1` (stereo unspecified) [4-[4-(Tetrahydro-pyran-2-yloxymethyl)-phenoxy]-thieno[2,3-c]pyridine-2-carboxylic acid amide], which IC50 [1] is on record?
A: The IC50 was greater than 1000 nM.

Q: For `Cc1cc(Cl)ccc1Oc1cncc2sc(C(N)=O)cc12` [4-(4-Chloro-2-methyl-phenoxy)-thieno[2,3-c]pyridine-2-carboxylic acid amide], which IC50 [1] is on record?
A: The IC50 was greater than 1000 nM.

Q: With `COCCOCc1ccc(Oc2cncc3sc(C(N)=O)cc23)cc1` [4-[4-(2-Methoxy-ethoxymethyl)-phenoxy]-thieno[2,3-c]pyridine-2-carboxylic acid amide] as the molecule, how does the IC50 [1] read?
A: The IC50 was greater than 1000 nM.

Q: For `NC(=O)c1cc2c(Oc3ccc(/C=C/C(=O)NCC(O)CO)cc3)cncc2s1` (stereo unspecified) [4-{4-[2-(2,3-Dihydroxy-propylcarbamoyl)-vinyl]-phenoxy}-thieno[2,3-c]pyridine-2-carboxylic acid amide], which IC50 [1] is on record?
A: The IC50 was greater than 1000 nM.

Q: With `NC(=O)c1cc2c(Oc3cccc(Br)c3)cncc2s1` [4-(3-Bromo-phenoxy)-thieno[2,3-c]pyridine-2-carboxylic acid amide] as the molecule, how does the IC50 [1] read?
A: The IC50 was greater than 1000 nM.

Q: Which IC50 [1] does the source give for `NC(=O)c1cc2c(Oc3ccc(I)cc3)cncc2s1` [4-(4-Iodo-phenoxy)-thieno[2,3-c]pyridine-2-carboxylic acid amide] here?
A: Its IC50 is greater than 10 nM.

Q: For `CCOC(=O)c1cccc(Oc2cncc3sc(C(N)=O)cc23)c1` [3-(2-Carbamoyl-thieno[2,3-c]pyridin-4-yloxy)-benzoic acid ethyl ester], which IC50 [1] is on record?
A: The IC50 was greater than 1000 nM.

Q: With `CNC(=O)c1cc2c(Oc3ccc(N4CCOCC4)cc3)cncc2s1` [4-(4-Morpholin-4-yl-phenoxy)-thieno[2,3-c]pyridine-2-carboxylic acid methylamide] as the molecule, how does the IC50 [1] read?
A: Its IC50 is greater than 1000 nM.

Q: With `CCOC(=O)c1ccc(Oc2cncc3sc(C(N)=O)cc23)cc1` [4-(2-Carbamoyl-thieno[2,3-c]pyridin-4-yloxy)-benzoic acid ethyl ester] as the molecule, how does the IC50 [1] read?
A: The IC50 was greater than 1000 nM.
